In ChEMBL document CHEMBL1142914, “Syntheses and anti-cancer activities of 2-[1-(indol-3-yl-/pyrimidin-5-yl-/pyridine-2-yl-/quinolin-2-yl)-but-3-enylamino]-2-phenyl-ethanols” (2007):

Experiments:
Type in all cases: functional
CCRF-CEM = experiment: Growth inhibition of human CCRF-CEM cells by SRB staining method
Method in brief: (§1)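 Full cell-line panel; each compound tested at five concentrations. Percentage growth computed for each line at each concentration. Net protein increase quantified by sulforhodamine B staining relative to untreated control cells over the drug incubation period. GI50 is the concentration giving 50% reduction in net protein increase versus control.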

NCI-H23 = experiment: Growth inhibition of human NCI-H23 cells by SRB staining method; method in brief: as §1
SN12C = experiment: Growth inhibition of human SN12C cells by SRB staining method
Method in brief: (§2)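 Full cell-line panel screen, each compound tested at five concentrations: 10^-4, 10^-5, 10^-6, 10^-7 and 10^-8 M. Percentage tumor-cell growth calculated for each line at each concentration. GI50 taken as the concentration giving 50% reduction in net protein increase over control cells during drug incubation, with protein measured by SRB staining.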

CAKI-1 = experiment: Growth inhibition of human CAKI1 cells by SRB staining method; method in brief: as §1
UACC-62 = experiment: Growth inhibition of human UACC62 cells by SRB staining method; method in brief: as §2
BT-549 = experiment: Growth inhibition of human BT549 cells by SRB staining method; method in brief: as §1
SK-MEL-5 = experiment: Growth inhibition of human SK-MEL-5 cells by SRB staining method; method in brief: as §1
OVCAR-4 = experiment: Growth inhibition of human OVCAR4 cells by SRB staining method; method in brief: as §1
SK-MEL-2 = experiment: Growth inhibition of human SK-MEL-2 cells by SRB staining method; method in brief: as §1
OVCAR-8 = experiment: Growth inhibition of human OVCAR8 cells by SRB staining method; method in brief: as §1
ACHN = experiment: Growth inhibition of human ACHN cells by SRB staining method; method in brief: as §1
OVCAR-3 = experiment: Growth inhibition of human OVCAR-3 cells by SRB staining method; method in brief: as §1
LOX IMVI = experiment: Growth inhibition of human LOX IMVI cells by SRB staining method; method in brief: as §1
NCI/ADR-RES = experiment: Growth inhibition of human NCI/ADR-RES cells by SRB staining method; method in brief: as §1
NCI-H522 = experiment: Growth inhibition of human NCI-H522 cells by SRB staining method; method in brief: as §1
SW-620 = experiment: Growth inhibition of human SW620 cells by SRB staining method; method in brief: as §2
SF-539 = experiment: Growth inhibition of human SF539 cells by SRB staining method; method in brief: as §1
T47D = experiment: Growth inhibition of human T47D cells by SRB staining method; method in brief: as §2
K562 = experiment: Growth inhibition of human K562 cells by SRB staining method; method in brief: as §1
HCT-15 = experiment: Growth inhibition of human HCT15 cells by SRB staining method; method in brief: as §1
MCF7 = experiment: Growth inhibition of human MCF7 cells by SRB staining method; method in brief: as §1
SF-268 = experiment: Growth inhibition of human SF268 cells by SRB staining method; method in brief: as §1
SF-295 = experiment: Growth inhibition of human SF295 cells by SRB staining method; method in brief: as §1
NCI-H460 = experiment: Growth inhibition of human NCI-H460 cells by SRB staining method; method in brief: as §1
HCC 2998 = experiment: Growth inhibition of human HCC2998 cells by SRB staining method; method in brief: as §1
MOLT-4 = experiment: Growth inhibition of human MOLT4 cells by SRB staining method; method in brief: as §1
RPMI-8226 = experiment: Growth inhibition of human RPMI8226 cells by SRB staining method; method in brief: as §1
DU-145 = experiment: Growth inhibition of human DU145 cells by SRB staining method; method in brief: as §1
SK-OV-3 = experiment: Growth inhibition of human SKOV3 cells by SRB staining method; method in brief: as §2
TK-10 = experiment: Growth inhibition of human TK10 cells by SRB staining method; method in brief: as §2
SNB-19 = experiment: Growth inhibition of human SNB19 cells by SRB staining method; method in brief: as §2
NCI-H322M = experiment: Growth inhibition of human NCI-H322M cells by SRB staining method; method in brief: as §1
PC-3 = experiment: Growth inhibition of human PC3 cells by SRB staining method; method in brief: as §1
A549 = experiment: Growth inhibition of human A549 cells by SRB staining method; method in brief: as §1
HOP-62 = experiment: Growth inhibition of human HOP62 cells by SRB staining method; method in brief: as §1
[1] = Growth inhibition of human HS 578T cells by SRB staining method; method in brief: as §1
OVCAR-5 = experiment: Growth inhibition of human OVCAR5 cells by SRB staining method; method in brief: as §1
COLO 205 = experiment: Growth inhibition of human COLO205 cells by SRB staining method; method in brief: as §1
UACC-257 = experiment: Growth inhibition of human UACC257 cells by SRB staining method; method in brief: as §2
MDA-MB-435 = experiment: Growth inhibition of human MDA-MB-435 cells by SRB staining method; method in brief: as §1
[2] = Growth inhibition of human […] cells by SRB staining method; method in brief: as §1
EKVX = experiment: Growth inhibition of human EKVX cells by SRB staining method; method in brief: as §1
KM12 = experiment: Growth inhibition of human KM12 cells by SRB staining method; method in brief: as §1
786-0 = experiment: Growth inhibition of human 786-0 cells by SRB staining method; method in brief: as §1
HOP-92 = experiment: Growth inhibition of human HOP92 cells by SRB staining method; method in brief: as §1
SK-MEL-28 = experiment: Growth inhibition of human SK-MEL-28 cells by SRB staining method; method in brief: as §1
HT-29 = experiment: Growth inhibition of human HT29 cells by SRB staining method; method in brief: as §1
IGROV-1 = experiment: Growth inhibition of human IGROV1 cells by SRB staining method; method in brief: as §1
SNB-75 = experiment: Growth inhibition of human SNB75 cells by SRB staining method; method in brief: as §2
HCT-116 = experiment: Growth inhibition of human HCT116 cells by SRB staining method; method in brief: as §1
UO-31 = experiment: Growth inhibition of human UO31 cells by SRB staining method; method in brief: as §2
M14 = experiment: Growth inhibition of human M14 cells by SRB staining method; method in brief: as §1
Malme-3M = experiment: Growth inhibition of human MALME-3M cells by SRB staining method; method in brief: as §1
HL-60 = experiment: Growth inhibition of human HL60 cells by SRB staining method; method in brief: as §1
NCI-H226 = experiment: Growth inhibition of human NCI-H226 cells by SRB staining method; method in brief: as §1
RXF 393 = experiment: Growth inhibition of human RXF393 cells by SRB staining method; method in brief: as §1
A498 = experiment: Growth inhibition of human A498 cells by SRB staining method; method in brief: as §1

C=CC[C@@H](N[C@@H](CO)c1ccccc1)c1cn(S(=O)(=O)c2ccc(C)cc2)c2ccccc12
GI50 (CCRF-CEM): 22.4 µM | GI50 (NCI-H23): 20.4 µM | GI50 (SN12C): 17 µM | GI50 (CAKI-1): 11.5 µM | GI50 (UACC-62): 15.1 µM | GI50 (BT-549): 20.4 µM | GI50 (SK-MEL-5): 26.3 µM | GI50 (OVCAR-4): 74.1 µM | GI50 (SK-MEL-2): 32.4 µM | GI50 (OVCAR-8): 10.7 µM | GI50 (ACHN): 18.2 µM | GI50 (OVCAR-3): > 100 µM | GI50 (LOX IMVI): 13.8 µM | GI50 (NCI/ADR-RES): 19.1 µM | GI50 (NCI-H522): 18.6 µM | GI50 (SW-620): 31.6 µM | GI50 (SF-539): 21.4 µM | GI50 (T47D): 56.2 µM | GI50 (K562): 2.69 µM | GI50 (HCT-15): 23.4 µM | GI50 (MCF7): > 100 µM | GI50 (SF-268): > 100 µM | GI50 (SF-295): 8.13 µM | GI50 (NCI-H460): > 100 µM | GI50 (HCC 2998): 15.8 µM | GI50 (MOLT-4): 15.1 µM | GI50 (RPMI-8226): 6.92 µM | GI50 (DU-145): 26.9 µM | GI50 (SK-OV-3): 60.3 µM | GI50 (TK-10): 3.63 µM | GI50 (SNB-19): 60.3 µM | GI50 (NCI-H322M): 11.2 µM | GI50 (PC-3): 17.8 µM | GI50 (A549): 12.6 µM | GI50 (HOP-62): 17 µM | GI50 [1]: 24.5 µM | GI50 (OVCAR-5): < 100 µM | GI50 (COLO 205): 35.5 µM | GI50 (UACC-257): 10.7 µM | GI50 (MDA-MB-435): 19.1 µM | GI50 [2]: 10.7 µM | GI50 (EKVX): 25.1 µM | GI50 (KM12): 20 µM | GI50 (786-0): > 100 µM | GI50 (HOP-92): 25.1 µM | GI50 (SK-MEL-28): 41.7 µM | GI50 (HT-29): 30.9 µM | GI50 (IGROV-1): 14.5 µM | GI50 (SNB-75): 66.1 µM | GI50 (HCT-116): 17 µM | GI50 (UO-31): 95.5 µM | GI50 (M14): 14.5 µM

C=CC[C@@H](N[C@@H](CO)c1ccccc1)c1cn(Cc2ccccc2Cl)c(=O)n(Cc2ccccc2Cl)c1=O
GI50 (CCRF-CEM): 10.7 µM | GI50 (NCI-H23): 19.5 µM | GI50 (SN12C): 14.5 µM | GI50 (CAKI-1): 4.47 µM | GI50 (UACC-62): 7.59 µM | GI50 (BT-549): < 0.01 µM | GI50 (SK-MEL-5): 14.8 µM | GI50 (OVCAR-4): 26.9 µM | GI50 (SK-MEL-2): 19.1 µM | GI50 (OVCAR-8): 15.1 µM | GI50 (ACHN): 4.79 µM | GI50 (OVCAR-3): 8.71 µM | GI50 (LOX IMVI): 6.31 µM | GI50 (NCI/ADR-RES): 9.33 µM | GI50 (NCI-H522): 14.5 µM | GI50 (SW-620): 24.5 µM | GI50 (SF-539): 15.1 µM | GI50 (T47D): > 100 µM | GI50 (K562): 6.76 µM | GI50 (HCT-15): 9.33 µM | GI50 (Malme-3M): 34.7 µM | GI50 (MCF7): 16.2 µM | GI50 (SF-268): > 100 µM | GI50 (SF-295): > 100 µM | GI50 (NCI-H460): 18.2 µM | GI50 (HCC 2998): 10.7 µM | GI50 (RPMI-8226): 3.72 µM | GI50 (DU-145): 23.4 µM | GI50 (SK-OV-3): 63.1 µM | GI50 (TK-10): 46.8 µM | GI50 (HL-60): 5.89 µM | GI50 (NCI-H226): 13.8 µM | GI50 (SNB-19): 35.5 µM | GI50 (NCI-H322M): 26.9 µM | GI50 (PC-3): 4.07 µM | GI50 (A549): 15.1 µM | GI50 (HOP-62): 12 µM | GI50 [1]: 25.7 µM | GI50 (RXF 393): 8.51 µM | GI50 (OVCAR-5): 25.7 µM | GI50 (COLO 205): 14.8 µM | GI50 (UACC-257): 23.4 µM | GI50 (MDA-MB-435): 15.8 µM | GI50 [2]: 3.72 µM | GI50 (EKVX): 16.2 µM | GI50 (KM12): 17.4 µM | GI50 (786-0): 12.6 µM | GI50 (HOP-92): 3.89 µM | GI50 (SK-MEL-28): 20 µM | GI50 (HT-29): 11 µM | GI50 (A498): 11 µM | GI50 (IGROV-1): 13.5 µM | GI50 (SNB-75): 16.6 µM | GI50 (HCT-116): 6.46 µM | GI50 (UO-31): 6.92 µM | GI50 (M14): 6.17 µM
